Experimental data reported in ChEMBL document CHEMBL1152848, “Penetratin and derivatives acting as antifungal agents” (2009).
Peptide text beside a SMILES is read from it.

Columns and labels:
Assay type in all cases: functional
[1] = test system: Cryptococcus neoformans; assay: Antifungal activity against Cryptococcus neoformans ATCC 32264 assessed as growth inhibition at 50 uM after 48 hrs; conditions: ATCC 32264, 48 h
Method in brief: (§1)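 Percent growth inhibition by broth microdilution in RPMI-1640. Peptides were dissolved in DMSO (≤2%) and diluted to final 200–12.5 µM. Inoculum 1-5 × 10^3 CFU/ml, cells maintained on Sabouraud agar. Growth control (medium, inoculum, same DMSO, no compound) and sterility control per strain. Plates held 48 h at 35 °C, moist and dark, then read by microplate reader. Amphotericin B positive control. Duplicate tests.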

[2] = test system: Cryptococcus neoformans; assay: Antifungal activity against Cryptococcus neoformans ATCC 32264 assessed as growth inhibition at 100 uM after 48 hrs; conditions: ATCC 32264, 48 h; method in brief: as §1
[3] = test system: Candida albicans; assay: Antifungal activity against Candida albicans ATCC 10231 assessed as growth inhibition at 50 uM after 24 hrs; conditions: ATCC 10231, 24 h
Method in brief: (§2)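 Percent growth inhibition in 96-well microdilution, RPMI-1640. Peptide stocks in DMSO (≤2%), diluted to final 200–12.5 µM. Inoculum adjusted to 1-5 × 10^3 CFU/ml, grown beforehand on Sabouraud–chloramphenicol agar 48 h at 30 °C. Compound-free growth control with matching DMSO, plus sterility control. Incubated 24 h at 35 °C in a moist dark chamber, then read by microplate reader. Amphotericin B as 100% inhibition reference. Duplicates.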

[4] = test system: Cryptococcus neoformans; assay: Antifungal activity against Cryptococcus neoformans ATCC 32264 assessed as growth inhibition at 200 uM after 48 hrs; conditions: ATCC 32264, 48 h; method in brief: as §1
[5] = test system: Cryptococcus neoformans; assay: Antifungal activity against Cryptococcus neoformans ATCC 32264 assessed as growth inhibition at 25 uM after 48 hrs; conditions: ATCC 32264, 48 h; method in brief: as §1
[6] = test system: Candida albicans; assay: Antifungal activity against Candida albicans ATCC 10231 assessed as growth inhibition at 200 uM after 24 hrs; conditions: ATCC 10231, 24 h; method in brief: as §2
[7] = test system: Candida albicans; assay: Antifungal activity against Candida albicans ATCC 10231 assessed as growth inhibition at 25 uM after 24 hrs; conditions: ATCC 10231, 24 h; method in brief: as §2
[8] = test system: Cryptococcus neoformans; assay: Antifungal activity against Cryptococcus neoformans ATCC 32264 assessed as growth inhibition at 12.5 uM after 48 hrs; conditions: ATCC 32264, 48 h; method in brief: as §1
[9] = test system: Candida albicans; assay: Antifungal activity against Candida albicans ATCC 10231 assessed as growth inhibition at 12.5 uM after 24 hrs; conditions: ATCC 10231, 24 h; method in brief: as §2
[10] = test system: Candida albicans; assay: Antifungal activity against Candida albicans ATCC 10231 assessed as growth inhibition at 100 uM after 24 hrs; conditions: ATCC 10231, 24 h; method in brief: as §2

Compound | inhibition at 50 µM [1] | inhibition at 100 µM [2] | inhibition at 50 µM [3] | inhibition at 200 µM [4] | inhibition at 25 µM [5] | inhibition at 200 µM [6] | inhibition at 25 µM [7] | inhibition at 12.5 µM [8] | inhibition at 12.5 µM [9] | inhibition at 100 µM [10]
H-RKRRKKK-NH2 | 19% | 14% | 0% | 60% | 10% | 43% | 0% | 0% | 0% | 12%
C[C@@H]1[C@H](O)[C@@H](C)/C=C/C=C/C=C/C=C/C=C/C=C/C=C/[C@H](O[C@@H]2O[C@H](C)[C@@H](O)[C@H](N)[C@@H]2O)C[C@@H]2O[C@](O)(C[C@@H](O)C[C@@H](O)[C@H](O)CC[C@@H](O)C[C@@H](O)CC(=O)O[C@H]1C)C[C@H](O)[C@H]2C(=O)O [AMPHOTERICIN B] | 100% | 100% | 100% | 100% | 100% | 100% | 100% | 100% | 100% | 100%
H-RKRRKWKK-NH2 | 11% | 33% | 0% | 100% | 6% | 29% | 0% | 0% | 0% | 13%
H-RKWRRKWKK-NH2 | 14% | 68% | 58% | 99% | 16% | 100% | 40% | 0% | 15% | 76%
CC(=O)N1CCN(c2ccc(OCC3COC(Cn4ccnc4)(c4ccc(Cl)cc4Cl)O3)cc2)CC1 (stereo not given) [KETOCONAZOLE] | 100% | 100% | 100% | 100% | 100% | 100% | 100% | 100% | 100% | 100%
H-WKQKNIKWRFRQKMIR-NH2 | 36% | 92% | 0% | 96% | 28% | 60% | 0% | 0% | 0% | 52%
CC[C@H](C)[C@H](NC(=O)[C@H](CCCCN)NC(=O)[C@@H](NC(=O)[C@H](CCC(N)=O)NC(=O)[C@@H](N)CCCNC(=N)N)[C@@H](C)CC)C(=O)N[C@@H](Cc1c[nH]c2ccccc12)C(=O)N[C@@H](Cc1ccccc1)C(=O)N[C@@H](CCC(N)=O)C(=O)N[C@@H](CC(N)=O)C(=O)N[C@@H](CCCNC(=N)N)C(=O)N[C@@H](CCCNC(=N)N)C(=O)N[C@@H](CCSC)C(=O)N[C@@H](CCCCN)C(=O)N[C@@H](Cc1c[nH]c2ccccc12)C(=O)N[C@@H](CCCCN)C(=O)N[C@@H](CCCCN)C(N)=O [PENETRATIN] | 100% | 100% | 95% | 100% | 100% | 100% | 91% | 90% | 4% | 100%
H-RKFRRKFKK-NH2 | 13% | 11% | 33% | 73% | 9% | 61% | 23% | 0% | 0% | 44%
NCCCC[C@H](NC(=O)[C@H](CCCCN)NC(=O)[C@H](Cc1c[nH]c2ccccc12)NC(=O)[C@@H](N)CCCCN)C(N)=O (H-KWKK-NH2) | 0% | 0% | 0% | 0% | 0% | 9% | 0% | 0% | 0% | 2%
N=C(N)NCCC[C@H](N)C(=O)N[C@@H](CCC(N)=O)C(=O)N[C@@H](CCCCN)C(=O)N[C@@H](CCCCN)C(N)=O (H-RQKK-NH2) | 92% | 100% | 0% | 100% | 62% | 6% | 0% | 32% | 0% | 0%
